From PubChem BioAssay
MrgX1 PAM – positive allosteric modulators of MrgX1, primary screen, HEK293 cells, Fluo-4 calcium flux | FDSS; active compounds read high | B-score at 10 µM | 310,000 compounds, 0.63% hits | AID 588675, 2011;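 active means plate-corrected calcium response at least 3 library SD above typical, normal starting fluorescence, not activating the receptor alone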;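 further: compound read alongside a low EC10 to EC30 dose of BAM8-22 agonist; peak minus trough fluorescence over baseline measured at the second addition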
Target sequence (Q96LB2 whole entry, looked up): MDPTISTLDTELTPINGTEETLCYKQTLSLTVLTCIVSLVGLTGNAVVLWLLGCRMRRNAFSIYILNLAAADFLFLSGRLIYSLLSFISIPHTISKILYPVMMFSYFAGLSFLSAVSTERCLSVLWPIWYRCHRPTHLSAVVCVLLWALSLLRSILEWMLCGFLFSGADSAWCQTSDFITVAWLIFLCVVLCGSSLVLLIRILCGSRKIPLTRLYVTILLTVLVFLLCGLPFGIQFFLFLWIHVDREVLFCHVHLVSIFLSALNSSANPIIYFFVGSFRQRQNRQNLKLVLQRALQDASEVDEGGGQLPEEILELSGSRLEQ
MrgX1 agonist – agonists of human MrgX1 receptor, primary screen, HEK293 cells, Fluo-4 calcium flux; Mas-related G-protein coupled receptor member X1 (Homo sapiens), Q96LB2; Fluo-4 calcium fluorescence, agonist mode; active compounds read high; B-score at 10 µM; 310,000 compounds, 0.44% hits; AID 588627, 2011;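 active means calcium response B-score plate-corrected fluorescence ratio at least 3 library SD, with starting fluorescence B-score inside 5 SD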
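Test system: Stable human MrgX1 HEK293 cell line | Schedule: Overnight plating before 1 h dye loading | Read-out basis: Baseline-normalised fluorescence change ratio, B-scored | Detection: Kinetic calcium dye fluorescence, Fluo-4 NW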
RGS4 block – RGS4 inhibitors, primary screen, cell-based, HEK293 M3R inducible RGS4, calcium flux. Fluo-4 calcium flux; active compounds read high; triggered by carbachol at its EC20. B-score at 10 µM. Regulator of G-protein signaling 4 (Homo sapiens), P49798. 310,000 compounds, 0.45% hits. AID 463165, 2010;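 active means B-score, a plate-corrected calcium signal, over three deviations above library mean, with baseline fluorescence within five deviations of library mean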;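 further: RGS4 expression induced by doxycycline in cells with stable M3 receptor; B-score is computed from the integrated fluorescence ratio over baseline after carbachol; higher B-score means a larger calcium signal and so more RGS4 inhibition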
Target sequence (P49798 whole entry, looked up): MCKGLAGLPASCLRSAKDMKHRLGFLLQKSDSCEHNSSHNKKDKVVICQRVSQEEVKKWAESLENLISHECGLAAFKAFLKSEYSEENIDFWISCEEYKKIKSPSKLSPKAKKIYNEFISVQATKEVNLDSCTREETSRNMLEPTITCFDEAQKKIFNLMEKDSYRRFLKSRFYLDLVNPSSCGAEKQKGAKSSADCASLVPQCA
MrgX1 antagonist – antagonists of human MrgX1 receptor, primary screen, HEK293 cells, Fluo-4 calcium flux; 310,000 compounds, 1.3% hits; AID 588676, 2011; B-score at 10 µM; BAM8-22 antagonism; active compounds read low; Mas-related G-protein coupled receptor member X1 (Homo sapiens), Q96LB2;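 active means calcium-response B-score plate-corrected more than 3 library SD below zero, starting fluorescence within 5 deviations, no agonist response on first addition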;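 further: peak minus trough fluorescence over baseline after final BAM8-22 challenge near maximal dose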
RGS4 act – RGS4 potentiators or activators, primary screen, cell-based, HEK293 M3R inducible RGS4, calcium flux | B-score at 10 µM | carbachol calcium flux Fluo4; active compounds read low | AID 463111, 2010 | 310,000 compounds, 0.92% hits;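 active means B-score of the integrated calcium signal more than 4 SD below the library mean, with starting fluorescence not abnormally high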;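 further: negative B-score means reduced calcium response which marks RGS4 activation or potentiation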
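Assay system: HEK293 FlpIn-TREx cells, stable M3R, doxycycline-inducible RGS4 / Probe or stimulus: carbachol, ECmax concentration / Times: overnight RGS4 induction, 30 min dye load 37 °C, 20 min compound RT / Signal: kinetic calcium fluorescence imaging with Fluo4-AM dye, 2 µM / Measure: Agonist-evoked peak-minus-minimum fluorescence over baseline, integrated ratio, B score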
MrgX1 allo conf – MrgX1 positive allosteric modulators, duplicate retest, confirmation, HEK293 cells, Fluo-4 calcium flux; activation (ratio percentage), % at 10 µM; 1,200 compounds, 13% hits; Fluo-4 calcium fluorescence, FDSS; shares compounds with MrgX1 PAM;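 active means ratio at least 3 SD above the weak peptide control, stable starting fluorescence, no direct agonism earlier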;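 further: compound followed by low BAM8-22 agonist challenge near EC20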
MrgX1 ant reconf – MrgX1 receptor antagonists, duplicate retest, confirmation, HEK293 cells, Fluo-4 calcium flux; 2,300 compounds, 19% hits; shares compounds with MrgX1 antagonist; remaining BAM8-22 calcium response % of control (active compounds read low), % at 10 µM; BAM8-22 calcium flux; active compounds read low;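 active means remaining agonist calcium response no higher than 100% minus 3 SD of agonist-only control wells, with starting fluorescence near control levels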;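 further: agonist BAM8-22 given at a near maximal EC90 to ECmax level; peak minus minimum fluorescence divided by baseline after agonist addition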
HEK293 Ca flux – nonspecific calcium signal in parental HEK293, confirmation, counter-screen for MrgX1 antagonist project, parental HEK293 cells, Fluo-4 calcium flux; shares compounds with MrgX1 antagonist; Fluo-4 calcium fluorescence, FDSS; fluorescence ratio F(max-min)/F0 at 10 µM; 4,000 compounds, 2% hits; AID 624111, 2012;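 active means duplicate-averaged calcium fluorescence ratio at least three times the standard deviation of buffer wells, a nonspecific response in parental cells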
HEK293 Ca counter – calcium response in parental HEK293 cells, primary screen, counter-screen for MrgX1 allosteric activator project, cell-based, Fluo-4 calcium flux, duplicate | AID 624114, 2012 | fluorescence ratio F(max-min)/F0 at 10 µM | 4,000 compounds, 0.4% hits | shares compounds with MrgX1 antagonist | Fluo-4 fluorescence ratio; active compounds read high;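 active means calcium fluorescence ratio, averaged over duplicates, at least 3 SD of the buffer-well ratio, meaning a nonspecific response in receptor-free cells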;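 further: untransfected parental HEK293 lacking MrgX1 used as counterscreen for MrgX1 allosteric activators; fluorescence change taken during the second addition on a kinetic imager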
HEK293 Ca cntr2 – calcium response in parental HEK293 cells, primary screen, counter-screen for MrgX1 agonist project, cell-based, Fluo-4 calcium flux, duplicate, agonist mode; shares compounds with MrgX1 antagonist; Fluo-4 calcium fluorescence (FDSS); active compounds read high; fluorescence ratio F(max-min)/F0 at 10 µM; 4,000 compounds, 8.7% hits; AID 624115, 2012;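 active means calcium fluorescence ratio at least three times the spread of buffer wells, meaning a non-specific response in parental cells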
Numbers without * were called inactive; i = inactive; · = no result shown. Shown are actives, neighbours in structure and some others; about 3.5% of the full set was active somewhere.

SMILES	MrgX1 PAM	MrgX1 agonist	RGS4 block	MrgX1 antagonist	RGS4 act	MrgX1 allo conf	HEK293 Ca flux	HEK293 Ca counter	HEK293 Ca cntr2	others
COc1cc(/C=C2/NC(=O)N(c3cccc(Cl)c3)C2=O)ccc1O	i	i	i	i	i	·	·	·	·
Cn1c(=NC(=O)C2CC2)sc2cccc(F)c21	11*	i	i	i	i	i	i	i	i
CC1C(=O)N(Cc2ccccc2F)c2ccccc2N1C(=O)c1c(F)cccc1F (configuration not stated)	9*	i	i	i	i	i	i	i	i
CC1CCCC(C)N1C(=O)c1cc(-c2ccc(Cl)c(Cl)c2)on1 (configuration not stated)	7.8*	i	i	i	i	i	i	i	i
Cn1c(=O)oc2cc(S(=O)(=O)N3CCCC(C(=O)NCCN4CCOCC4)C3)ccc21 (configuration not stated)	i	i	·	-4.6*	·	·	i	i	i	MrgX1 ant reconf=i
Cc1c(C(=O)Nc2ccc3c(c2)OCO3)sc2ncn(CC(=O)N3CC(C)CC(C)C3)c(=O)c12 (configuration not stated)	i	i	i	-6.5*	i	·	i	i	i	MrgX1 ant reconf=83%*
O=C(O)CCn1cc(-c2ccc(F)cc2)nc1-c1ccncc1	i	i	·	i	·	·	·	·	·
CCN1C(=O)c2cccc3c(S(=O)(=O)Nc4ccncc4)ccc1c23	i	i	i	i	i	·	·	·	·
COc1ccccc1C(=O)NC(=O)COC(=O)CCOc1ccc(C)cc1	i	i	i	i	i	·	·	·	·
COC(=O)c1cc(Cl)nc2ccccc12	i	i	i	i	i	·	·	·	·
CC(=O)N(C)c1ccc(NC(=O)Nc2ccc(C)cc2)cc1	i	i	i	i	i	·	·	·	·
NCCCC[C@H]1CN=C(N)N1CCc1cccc2ccccc12	33*	i	i	i	i	i	i	i	i
O=C(CN1CCN(c2ccccn2)CC1)Nc1cccc(S(=O)(=O)N2CCCC2)c1	i	i	i	i	i	·	·	·	·
CCC(CC)C(=O)c1c[nH]c(C(=O)N2CCN(c3ccccc3F)CC2)c1	i	i	i	i	i	·	·	·	·
Cc1ccc(-c2csc(NC(=O)c3ccccc3Cl)c2C(=O)O)cc1	6.6*	i	i	i	i	i	i	i	i
Cc1cc(C)c(OCC(=O)Nc2ccc(NC(=O)c3ccco3)cc2)c([N+](=O)[O-])c1	i	i	·	i	·	·	·	·	·
CC(C)c1ccc2c(c1)[C@H]1OCC[C@H]1[C@@H](c1cccs1)N2	8.3*	i	i	i	i	3.3%*	i	i	i
COc1ccc(N2CCOCC2)c(NC(=O)COc2cccc(C)c2C)c1	12*	i	i	i	i	i	i	i	i
O=C(O)C1Sc2[nH]c(=O)sc2C2c3cc(Br)ccc3OC(=O)C12 (configuration not stated)	6.5*	i	i	i	i	i	i	i	i
COc1ccc(C(=O)NC2CC2)cc1OC1CCN(Cc2ccccc2F)CC1	i	i	i	i	i	·	·	·	·
Cc1ccc(Cn2ncc3c(N4CCN(c5ccc(C)cc5)CC4)ncnc32)cc1	i	i	i	i	i	·	·	·	·
Cc1cc(Oc2ccccc2)nc(-c2ccccc2)n1	i	i	i	-4.5*	i	·	i	i	i	MrgX1 ant reconf=i
Cc1ccc(C)c(OCC(=O)Nc2cc(NC(=O)COc3cc(C)ccc3C)cc(C(=O)O)c2)c1	i	i	i	i	i	·	·	·	·
Cc1c(/C=N/NC(N)=O)c2ccccn2c1C(=O)c1ccncc1	i	i	i	i	i	·	·	·	·
COc1ccc(C2(C(=O)Nc3ccc(OC)cc3OC)CCCC2)cc1	12*	i	i	i	i	i	i	i	i
SMILES	MrgX1 PAM	MrgX1 agonist	RGS4 block	MrgX1 antagonist	RGS4 act	MrgX1 allo conf	HEK293 Ca flux	HEK293 Ca counter	HEK293 Ca cntr2	others
CC(C)NC(=O)c1cnc(N2CCN(c3ccccn3)CC2)c2ccccc12	i	i	i	i	i	·	·	·	·
CCOCc1nnc(NC(=O)CCc2ccccc2)s1	i	i	i	i	i	·	·	·	·
C=CCOc1ccc(Br)cc1/C=N/O	i	i	i	i	i	·	·	·	·
CCN(c1cccc(C)c1)S(=O)(=O)c1ccc(-n2cccn2)cc1	7*	i	i	i	i	i	i	i	i
CCN(CC#CCC1(O)c2ccccc2-c2ccccc21)CCO	i	i	i	i	i	·	·	·	·
CCC(C(=O)NCCCN1CC(C)CC(C)C1)n1ncn2c(cc3occc32)c1=O (configuration not stated)	i	i	i	i	i	·	·	·	·
Cc1ccc(/C(O)=C2/C(=O)C(=O)N(CCCn3ccnc3)C2c2ccccn2)cc1 (configuration not stated)	·	·	i	·	i	·	·	·	·
CC(=O)Oc1ccc(/C=N/NS(=O)(=O)c2ccccc2)cc1	i	i	i	i	i	·	·	·	·
CC12CCC(C(=O)Nc3nc4ccc(Br)cc4s3)(OC1=O)C2(C)C (configuration not stated)	17*	i	i	i	i	6.5%*	i	i	i
COc1ccccc1/C=C/C=N/n1c(C)nnc1C	i	i	i	i	i	·	·	·	·
COc1ccc(N(C(=O)COc2cccc(C)c2)S(=O)(=O)c2ccc(C)cc2)cc1	18*	i	i	i	i	i	i	i	i
